Only some compounds are listed: those with a hit (about 1.5% of all), similar ones and a draw of the others.
APJ antag: antagonists of human apelin receptor APJ, primary screen, CHO-K1 cells, beta-arrestin complementation, luminescence. inhibition, % at 20 µM. P35414. AID 2521, 2010. 330,000 tested, 0.32% active;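 active = inhibition above about 40% at 20 µM, limit read from the data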;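 note: cells challenged with 10 nM apelin-13 agonist together with compound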
Target sequence (P35414 whole entry, looked up): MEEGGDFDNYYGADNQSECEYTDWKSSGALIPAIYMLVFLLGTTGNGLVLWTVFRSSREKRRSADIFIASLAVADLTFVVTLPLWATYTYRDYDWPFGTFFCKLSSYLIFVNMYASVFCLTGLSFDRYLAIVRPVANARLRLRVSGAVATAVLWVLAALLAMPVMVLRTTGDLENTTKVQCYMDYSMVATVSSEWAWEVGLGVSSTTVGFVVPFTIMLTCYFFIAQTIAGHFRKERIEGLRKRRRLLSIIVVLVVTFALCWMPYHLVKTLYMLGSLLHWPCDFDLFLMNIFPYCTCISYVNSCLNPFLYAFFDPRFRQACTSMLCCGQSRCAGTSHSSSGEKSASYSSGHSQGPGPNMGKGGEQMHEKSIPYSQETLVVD
CXCR6 inh: CXCR6 receptor inhibitors, primary screen, cell-based, beta-arrestin, luminescence, CHO-K1 PathHunter, 1536-well; AID 602244, 2012; inhibition, % at 20 µM; 360,000 tested, 0.36% active; C-X-C chemokine receptor type 6 (Homo sapiens), O00574; in the data active = inhibition above about 34%, passing the limit was not always enough;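 note: antagonist mode with CXCL16 agonist at 10 nM final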
APJ ag: agonists of human apelin receptor APJ, primary screen, CHO-K1 cells, PathHunter beta-arrestin, luminescence. activation, % at 20 µM. 0% DMSO wells, 100% apelin. P35414. 330,000 tested, 0.11% active;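 active = activation more than six SD over the plate average, tested at 20 µM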
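Test system: CHO-K1 APJ beta-arrestin complementation cell line | Compound: Single test compound dose, 20 µM final, 1% DMSO | Incubation: Compound 90 min 25 °C, reagent 1 h | Measured by: beta-gal luminescence | Read-out basis: APJ–arrestin association signal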
CCR6 antag: CCR6 receptor antagonists, primary screen, cell-based, CHO-K1, luminescence, beta-arrestin, uHTS. C-C chemokine receptor type 6 (Homo sapiens), P51684. CHO-K1 CCR6 PathHunter beta-arrestin, CCL20-stimulated. 340,000 tested, 0.49% active. inhibition, % at 20 µM;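 active = compounds whose inhibition of the agonist-driven luminescence signal at 20 µM reaches about 50%, limit read from the data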;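 note: cells stimulated with CCL20 at 14 nM final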
EBI2 block: EBI2 receptor antagonists, beta-arrestin recruitment, primary screen, cell-based, luminescence, 7a,25-OHC stimulation, uHTS; G-protein coupled receptor 183 (Homo sapiens), P32249; inhibition, % at 5 µM; 7a,25-OHC stimulated; 360,000 tested, 0.81% active; AID 651636, 2012; in the data active = inhibition above about 38%;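 note: enzyme fragment complementation signal reports receptor beta-arrestin coupling in cells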
Large screens that a line does not name were inactive.

CN1C2CCC1/C(=C\c1ccc(F)cc1)C(=O)/C2=C/c1ccc(F)cc1	none
CCN1/C(=C/c2cc[n+](C)cc2)C=Cc2cc(C)ccc21	CCR6 antag 57 (no result: APJ antag, APJ ag)
O=C1NC[C@@H](c2ccccc2)OC(=O)[C@@H](Cc2ccc(F)cc2)CC/C=C/C[C@@H]1CC(=O)N(CCO)Cc1ccccc1	CXCR6 inh 56 (no result: APJ antag, APJ ag)
CCc1cc2c(SCc3nc4sc(C(C)=O)c(C)c4c(=O)[nH]3)ncnc2s1	none
C/C(=N\Nc1nc2ccccc2[nH]1)c1cc2ccccc2o1	none
CCc1cc(C(=O)O)c(NC(=O)c2cc(OC)c(OC)c(OC)c2)s1	none
CN(C)c1ccc(N=Nc2ccccc2C(=O)OCC(=O)NCC2CCCCC2)cc1	CCR6 antag 54
CC1(C)CC(=O)C(=Cc2cn(-c3ccccc3)nc2-c2ccccc2)C(=O)C1	none
O=S(=O)(c1ccc(Oc2ccc(F)c(Cl)c2)nc1)N1CCOCC1	none
CCN1/C(=C/C=C/c2oc3ccc(-c4ccccc4)cc3[n+]2CC)Oc2ccc(-c3ccccc3)cc21	CCR6 antag 60
Cc1ccc(NC(=O)c2ccccc2)cc1	none
COc1ccccc1C(=O)NNC(=S)NC(=O)c1cc(OC)c(OC)c(OC)c1	CCR6 antag 58
O=C(Nc1cccc2ccccc12)c1csc([C@@H]2C[C@H](O)[C@@H](CO)O2)n1	none (no result: APJ antag, APJ ag, CCR6 antag)
CC(NC(=O)/C(C#N)=C/c1ccc(Cl)c([N+](=O)[O-])c1)c1ccccc1 (configuration not stated)	CCR6 antag 93 (no result: CXCR6 inh, EBI2 block)
C(=N\Nc1nc(-c2ccccc2)cs1)/c1ccco1	APJ ag 10
CC(=O)c1ccc(S(=O)(=O)N2CCCC(N(C)CCc3ccccn3)C2)cc1 (configuration not stated)	none
Cc1ccc(-c2noc(CSc3nnc(Cc4ccccc4)n3-c3ccc(Cl)cc3)n2)cc1	none
O=[N+]([O-])c1c(NCCO)cc(N2CCCCCC2)c2nonc12	none
On1ccccc1=S	CXCR6 inh 75, CCR6 antag 83 (no result: APJ antag, APJ ag)
CC1=NN(c2ccc(Br)cc2)C(=O)/C1=C/c1cccs1	EBI2 block 57
CC(C)CC1Nc2ncnc(N3CCN(c4ccccc4)CC3)c2N(Cc2ccccc2)C1=O (configuration not stated)	none
Cc1ccc(C(=O)NC(=S)Nc2cccc3c(C)cc(C)nc23)cc1	CCR6 antag 51
CC(=O)NC12CC3CC(C1)CC(C(=O)N1CCN(c4ncccn4)CC1)(C3)C2	none
O=C1[C@@H]2Cc3c([nH]c4ccccc34)C(c3cccc([N+](=O)[O-])c3)N2C(=O)CN1CCCO (some centres not stated)	CCR6 antag 51
COc1cc(/C=N/NC(N)=S)cc(Br)c1OCc1ccccc1F	none
O=C(Nc1nc(-c2cccs2)cs1)c1ccc(S(=O)(=O)N2CCCC2)cc1	none
O=C(Nc1cccc(Cl)c1)c1cc(N=Nc2ccc([N+](=O)[O-])cc2Cl)ccc1O	APJ antag 56, CXCR6 inh 64, CCR6 antag 100
COc1ccccc1NC(=O)COc1ccc(/C=N/NC(=O)CSCc2ccc(Cl)cc2)cc1	APJ antag 64
CC(C)(C)c1ccc(/C=C/C(=O)N2CCCCC2)cc1	none (no result: APJ antag, APJ ag)
Oc1ccc(/C=N/NC(=S)NC2CC3CCC2C3)cc1 (configuration not stated)	EBI2 block 48.7
COC(=O)c1ccccc1NCC(=O)c1ccc(OC)cc1	none
Cc1[nH]c2ccccc2c1/C=N/Nc1ccc([N+](=O)[O-])cc1	CCR6 antag 64.7, EBI2 block 41.8 (no result: APJ antag, APJ ag)
NNc1nc(-c2ccccc2)cs1	CCR6 antag 59
CC1CC(C)CN(S(=O)(=O)N2CCCC(C(=O)NCc3ccccc3Cl)C2)C1 (configuration not stated)	CCR6 antag 56
CCOC(=O)N=Nc1c2ccccc2c2nc3no[nH]c3nc12	CXCR6 inh 36
CCN(C(=O)COC(=O)c1ccc2c(c1)OCO2)c1c(N)n(Cc2ccccc2)c(=O)[nH]c1=O	none
CCN(CC(=O)Nc1ccc(OC(F)F)cc1)C1CCCCC1	none
CC1=C(C(=O)OC2CCCCCC2)C(c2ccc(C)o2)C2=C(CCCC2=O)N1 (configuration not stated)	none
CN(C)C(CNc1ccc(C(F)(F)F)cn1)c1ccccc1 (configuration not stated)	CCR6 antag 62.9
O=C(NC1CC1)c1ccc(-n2cccc2)cc1	none
O=C(OCC(=O)c1ccccc1Br)c1ccccn1	none
CSc1ccc(CN2CCC(C)(Oc3cnc(Cl)c4ccccc34)C2)cc1 (configuration not stated)	none (no result: APJ antag, APJ ag, CCR6 antag)
Cc1c(C(=O)NC(=S)Nc2ccc3c4c(cccc24)CC3)cccc1[N+](=O)[O-]	CCR6 antag 67
O=C(NNC(=O)C12CC3CC(CC(C3)C1)C2)c1cnccn1	none
CC1CCN(Cc2c(C(=O)N/N=C/c3cc(Cl)ccc3O)nnn2-c2nonc2N)CC1	CCR6 antag 50
O=C(/C=C/c1ccccc1O)c1ccco1	none
O=S(=O)(Nc1cccnc1)c1cccc(C(F)(F)F)c1	none
COc1ccc(S(=O)(=O)N2CCC(C(=O)NC3CCCCC3C)CC2)cc1 (configuration not stated)	none
Cc1nc([N+](=O)[O-])c(Br)n1CC(=O)c1ccc2ccccc2c1	EBI2 block 55
CC1(C)CC(=O)C2=C(C1)OC1=C(C(=O)CC(C)(C)C1)C2c1ccc(O)c([N+](=O)[O-])c1	none
O=[N+]([O-])c1ccc2c(c1Nc1ccccc1)=NC1(CCCCC1)N=2	EBI2 block 66
COc1ccccc1NC(=O)c1ccc(NC(=O)c2ccc(=O)[nH]c2)cc1	none
CSc1cccc(NC(=O)CCc2ccccc2)c1	none
CCc1ccc(S(=O)(=O)/N=C2\C=C(Nc3ccc(O)cc3)C(=O)c3ccccc32)cc1	CXCR6 inh 41, CCR6 antag 57
CC(=NNC(=O)c1ccncc1)c1cccc(Br)c1	none (no result: APJ antag, APJ ag)
Cn1nnc2c[n+](CC(=O)c3ccc(Cl)cc3)cc(Br)c21	none
O=[N+]([O-])c1cc(Cl)cc(/C=N\Nc2ccccn2)c1O	CXCR6 inh 78, CCR6 antag 74
CSc1nc(N)nc2c1ncn2C1OC(CO)CC1O (configuration not stated)	none (no result: APJ antag, APJ ag)
O=C(CCc1nc2ccccc2c(=O)[nH]1)N1CCN(S(=O)(=O)c2ccc(F)cc2)CC1	none
COCCN(CC(=O)NC1CCCCC1)C(=O)/C=C/C(=O)c1ccc(OC)cc1O	CXCR6 inh 62, CCR6 antag 65 (no result: APJ antag, APJ ag)
COc1ccccc1NC(=O)COc1ccc(/C=N/NC(=O)CSCc2cc(C)cc(C)c2)cc1	none
COc1ccc(-c2c(C)nc(N)nc2-c2ccc(OCc3ccc(C)cc3)cc2O)cc1OC	none
O=c1c2ccccc2n(Cc2ccc(Cl)cc2)c(=O)n1Cc1ccco1	EBI2 block 77

Bioassay records deposited in PubChem BioAssay by Sanford-Burnham Center for Chemical Genomics.
